Data: ChEMBL document CHEMBL4513216, “Probing the Open Global Health Chemical Diversity Library for Multistage-Active Starting Points for Next-Generation Antimalarials” (ACS Infect Dis, 2020)

Assay: Toxicity liver stage against HepG2, at 10uM
Assay type: cell-based
Design: test concentration 10 uM, cell line HepG2-A16-CD81EGFP
Conditions: human, HepG2-A16-CD81EGFP cells; read-out: INHIBITION
In short: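 Uninfected HepG2-A16-CD81EGFP cells, 3 × 10^3 per well, 1536-well, plated on prespotted compound at 10 μM final, parasite-free screening media added to match infected plates; puromycin 10 μM positive, DMSO 0.5% negative; run in parallel with 48 h PbLuc assay at 37 °C, 5% CO2; viability by CellTiter-Glo luminescence, normalized to controls.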

SMILES | cytotoxicity at 10 µM
COCc1nc(N(C)C)ncc1C(=O)OC | 13.2%
O=c1[nH]c(NCCO)nc2c1C1(CCCCC1)Cc1ccccc1-2 | 7.11%
CCN1CCN(Cc2coc(-c3cccc(F)c3)n2)CC1 | -7.75%
Cn1nc(-c2ccc(Cl)cc2)c(Br)c1C(=O)O | -46.8%
Cc1nccn1CC1CCN(C(=O)Cc2ccccc2)CC1 | -17%
Cc1oncc1C(=O)NCC1(O)CCc2ccccc2C1 (stereo unspecified) | -6.29%
Cc1cccc(CN2CCc3[nH]nc(C(=O)N4CCOCC4)c3C2)n1 | 6.31%
CCS(=O)(=O)NCC1OCCc2cn(CC3CCOCC3)nc21 (stereo unspecified) | 2.77%
O=C(O)c1nnn(-c2cccc(C(F)(F)F)c2)c1-c1ccncc1 | 4.76%
Cc1ccc(NC(=O)Cn2cc(I)cn2)cc1C | 5.03%
CCN1CCN(S(=O)(=O)c2cc(C)c(C)cc2Br)CC1 | -9.74%
c1ccc(N2CCC(c3ccncc3)CC2)cc1 | 8.45%
CC(C)(C)n1nnnc1CN(CCc1ccccc1)Cc1ccccc1 | 4.91%
Cc1c[nH]nc1C1CCN(C(=O)C2CCCC2)C1 (stereo unspecified) | 0.631%
Nc1cc(N2CCOCC(Cc3ccc4[nH]ccc4c3)C2)ncn1 (stereo unspecified) | -5.69%
CCc1c(C)nc2cc(C3CCN(Cc4ccc(F)cc4)C3)nn2c1O (stereo unspecified) | -18.6%
O=C(Cc1ccc2c(c1)CCCC2)N[C@@H]1CC[C@@H](n2ccnc2)[C@@H]1O | -5.69%
Cc1cc(C)nc(N2CCC(c3cncc(-n4ccnc4)n3)CC2)n1 | -8.66%
COc1ccc(CN(C(=O)C2CCCOC2)c2ccncc2)cc1 (stereo unspecified) | 6.35%
CC(C)c1cc(C(=O)N2CCc3ccccc3C2C(=O)O)n(C)n1 (stereo unspecified) | 7.28%
CCN(C)S(=O)(=O)N(Cc1cscn1)c1ccccc1 | -3.81%
CC(=O)c1cccc(NC(=O)NCCc2nnc[nH]2)c1 | -39.1%
COc1cccc(CNCc2c(C)nc3sc(C)cn23)c1OC | 32.8%

SMILES | cytotoxicity at 10 µM
O=C(NCCCC(=O)N1Cc2ccccc2C1)NCc1cccnc1 | 11.9%
CC(NCCNS(=O)(=O)c1cccc(Cl)c1)C1CCOCC1 (stereo unspecified) | -1.6%
CN1CCOC(CNCCOc2cccc(C#N)c2)C1 (stereo unspecified) | 7.56%
Cn1cccc1C(=O)NC1CCN(c2ccc(OC(F)(F)F)cc2)CC1 | 4.87%
Cc1c(NCc2ccccc2C#N)cccc1S(=O)(=O)NC1CC1 | 30.4%
O=C(CCn1ccc2ccccc21)N1CCN(Cc2cccnc2)CC1 | 0.951%
CN(Cc1cccc(C#N)c1)c1ncc(C(N)=O)cc1Cl | 1.33%
CCc1ccc(C2COCCN2C(=O)Nc2ccc(C#N)cc2)o1 (stereo unspecified) | -0.0554%
O=C(NC1CCCCC1)C1CCCN(C(=O)Nc2ccccn2)C1 (stereo unspecified) | 3.57%
N#CCCN(C(=O)CN1CCCC1c1ccccc1Cl)c1ccccc1 (stereo unspecified) | 8.22%
COCc1nc2cc(NCc3cc[nH]n3)ccc2o1 | 6.7%
Cc1cnn(CCNCc2ccc(OCc3noc(C)n3)cc2)c1 | 1.33%
CCOC(C)c1noc(CN2CCN(c3nnc(C)s3)CC2)n1 (stereo unspecified) | -11.1%
COCC(C)(C#N)NC(=O)COc1ccccc1 (stereo unspecified) | 7.51%
CN(CCCc1ccc(C(F)(F)F)cc1)Cc1nccn1C | 9.05%
CC(C)CC(Cc1cccc(Br)c1)C(=O)O (stereo unspecified) | 13.8%
Cc1cc(N(C)CCOc2ccccc2F)nc(N)n1 | 20.1%
CCOc1cc(CNC(C)c2sccc2C)ccn1 (stereo unspecified) | -8.14%
COc1cccc(N2CCC(CNc3cc(C)nc4ncnn34)C2)c1 (stereo unspecified) | 59.7%
CCCN(CCc1ccccn1)C(=O)CCc1cnn(C)c1 | -2.84%
O=C(CN1CCC(Nc2ncccn2)CC1)Nc1ccccc1 | -17.5%
Cc1ccc(CN(C)C(=O)c2cnsn2)cc1 | -16.4%
Cc1ccccc1C(=O)NC1CCN(Cc2ncc(C(C)(C)C)o2)CC1 | -17.5%

SMILES | cytotoxicity at 10 µM
Cc1ccc(-n2ncc(C(=O)NC3CCCCC3)c2N)cc1 | -50.6%
Cc1cc(NC(=O)c2nc(N3CCCC3)ncc2Cl)nc(C(C)C)n1 | 69.3%
CSc1ccc(C(CN)N2CCc3sccc3C2)cc1 (stereo unspecified) | -5.93%
COc1cc(N2C[C@@H]3COC[C@@H](Cc4nc(C)no4)[C@@H]3C2)ncn1 | -105%
O=C(c1ccoc1)N1CCc2c(COCC3CC3)cncc2C1 | -76.9%
COCCC(=O)N1CC[C@H]2O[C@@H](C)C[C@H]2C1 | -72.4%
Cc1nc(NCC2CC2)nc2c1COCC21CCN(S(=O)(=O)C2CC2)C1 (stereo unspecified) | -84.8%
COCC1CN(C(=O)Cc2cccs2)Cc2c1cnn2C (stereo unspecified) | -65.6%
O=C(NC1CCC1)C1=NOC2(CCN(Cc3ccc(F)cc3)C2)C1 (stereo unspecified) | -67.7%
CCO[C@@H]1CO[C@@]2(CCCN(S(=O)(=O)c3ccccc3)C2)C1 | -77.2%
CSc1ncccc1C(=O)N1CCCC1c1ccc(C(=O)N(C)C)s1 (stereo unspecified) | 6.45%
Cn1nnnc1SCCNC1CCN(c2ccc3c(c2)OCO3)CC1 | 3.07%
CCc1cc(CN2CCCCC2c2ccc(F)cc2)on1 (stereo unspecified) | -2.45%
FC(F)(F)CCc1ccnc(N2CCN(CCc3ccncc3)CC2)n1 | -5.86%
Cc1cc(F)c(C(C(=O)O)N2CCN(Cc3ccccn3)CC2)cc1Cl (stereo unspecified) | 4.2%
CC(C)N(C)S(=O)(=O)c1ccc2c(c1)CCN(C(=O)c1cscn1)C2 | 8.48%
CC(C)c1nc(CN(C)C(=O)c2ccc(CN3CCCCC3)cc2)cs1 | -6.1%
CCCN1CCN(S(=O)(=O)c2ccccc2OC)[C@H]2CS(=O)(=O)C[C@H]21 | -3.56%
C=C(C)COc1cccc(C(=O)N2CCC(O)(c3ccccc3)CC2)c1 | -44.9%
c1ccc(-c2nc3c(c(NCCn4cccc4)n2)CCNCC3)nc1 | -51.9%
COc1ccc(C(=O)N2CCC3(CC2)c2ccccc2[C@@H](N)[C@@H]3O)cc1 | -3.34%
CN(Cc1csc(-c2ccccc2)n1)C(=O)CCn1ccccc1=O | -2.84%
CN1CCC(N(C)CCC(=O)N2CCC(Cc3ccc(F)cc3)CC2)C1 (stereo unspecified) | -1.9%

SMILES | cytotoxicity at 10 µM
Cc1nc2c(c(NCc3ccccc3)n1)CCN(C(=O)NC(C)C)CC2 | 28.7%
Cc1ncsc1CCN(C)C(=O)CN1C(=O)OC[C@@H]1c1ccccc1 | -51.2%
CC(C)c1ocnc1C(=O)NC(c1nnc2n1CCNCC2)C(C)C (stereo unspecified) | -9.72%
CN(C)c1nc2c(c(N3CCc4ccccc4C3)n1)CCNC2 | 10.9%
COc1cccc(CCC2CCCN(Cc3ncc[nH]3)C2)c1 (stereo unspecified) | 1.13%
CN(CCSc1ccccc1)C(=O)c1cn2c(n1)CNCC2 | -47.4%
N#Cc1cccc(C(=O)N2CCCC(O)(CO)CC2)c1 (stereo unspecified) | 1.29%
NC(=O)c1cc2c(nc1Oc1ccc(CN3CCCC3)cc1F)CCC2 | -3.62%
OCCOc1ccccc1CN1CCCC(O)(CO)C1 (stereo unspecified) | -38.7%
COc1ccc(-n2cnnc2CC2CCNCC2)cc1 | -5.53%
CCc1nn(C)c(Cl)c1CN1CCN(c2ccc(Cl)nn2)CC1 | 8.01%
CCc1csc(CNc2nc3c(s2)c(C)nn3C)n1 | -35.5%
O=C(NC1CC1)C1CN(c2nc3ccccc3s2)CCN1 (stereo unspecified) | -49.4%
COc1ncc(-c2cc(NC3CCCC3)nc3[nH]ccc23)c(OC)n1 | 16.3%
COCc1nc2ncc3c(=O)n(-c4ccccc4OC)ccc3n2n1 | -8.17%
CCC(=O)Nc1cccc(OCC(=O)N(C)Cc2nccn2CC)c1 | 3.96%
Nc1nc2c(c(N3CCSCC3)n1)CCN(Cc1ccccn1)CC2 | -53%
COc1ccc(OCc2cc(C(=O)N3CCN[C@H](C)C3)n[nH]2)c(Cl)c1 | -11.7%
COc1ccc(N(c2ccccc2)c2ccc(C(=O)O)s2)cc1 | -1.5%
Cc1cc(Br)c(O)c(-c2nc(N3CCCCC3)sc2C)c1 | -7.13%
CC(=O)N1C[C@@H](c2ccsc2)[C@@H]2CN(Cc3cccc(Cl)c3)CC[C@@H]21 | 13.1%
COCCN1CCN(CCCS(=O)(=O)N(C)C)CC1C (stereo unspecified) | 3.54%
CC(=O)c1ccc(S(=O)(=O)NCc2cccnc2N(C)C)cc1 | 12.6%

SMILES | cytotoxicity at 10 µM
CC(C)C(=O)NC1CCCN(C(=O)c2ccc(O)c(Cl)c2)C1 (stereo unspecified) | -6.04%
CCc1ccc(CN2CCCCC2c2n[nH]cc2-c2cc(C)no2)cc1 (stereo unspecified) | 35%
CC1(C)CC(N(Cc2cccnc2)Cc2cccnc2)CC(C)(C)N1 | 1.3%
CO[C@@H]1CO[C@@]2(CCCN(Cc3nc(C)cs3)C2)C1 | -138%
CN1CCN(C(=O)Cc2ccsc2)Cc2cccnc21 | -1.16%
Cn1nc(C2CCCN(Cc3ccccc3)C2)c2nccnc21 (stereo unspecified) | -9.05%
CC[C@@H]1N(CC2CC2)CCC[C@]12CCC(=O)N2 | 15.4%
N#Cc1ccc(N2CCCC3(CCN(c4cncnc4)C3=O)C2)nc1 (stereo unspecified) | -97.6%
Cc1occc1C(=O)N1C[C@@H]2OCCN(CCN3CCCC3)[C@@H]2C1 | -76.1%
c1cncc(OC[C@@H]2CCC[C@@]23CN(Cc2nccs2)CCO3)c1 | -63.3%
Cn1ncc2c1CN(C(=O)Cc1ccccn1)CC2COCC1CC1 (stereo unspecified) | -73.6%
O=C(N1CCCC1)N1CCOCC2(CCN(Cc3cccs3)C2)C1 (stereo unspecified) | -3.85%
CN(C)c1nccc(N2CCO[C@H]3CN(Cc4ccsc4)C[C@H]32)n1 | 8.93%
Cc1ccc(CN2Cc3nccn3CC(CN(C)C)C2)s1 (stereo unspecified) | -82.4%
Cc1occc1C(=O)N1CCC2(CCN(Cc3ccccn3)C2=O)C1 (stereo unspecified) | -152%
COc1cc(CNC(C)c2ccc(F)c(F)c2)cc2c1OCCO2 (stereo unspecified) | -1.58%
CCC1=NN2C(=N)C(=Cc3cccn3-c3ccc(Br)cc3)C(=O)N=C2S1 | -7.83%
Cc1nnc(CN2C[C@@H]3CC[C@H]2CN(C2Cc4ccccc4C2)C3)o1 | -1.06%
CN(C)C(=O)[C@H]1C[C@H]2CN(CCc3ccccc3)C[C@@H]1O2 | -94.2%
